From ChEMBL document CHEMBL2163288, “Design and characterization of a selenium-containing inhibitor of activated thrombin-activatable fibrinolysis inhibitor (TAFIa), a zinc-containing metalloprotease” (J Med Chem, 2012)
Activity calls are given as the source filed them. No cut-off for these calls is given here.

What was measured:
[1] = target: T1, Carboxypeptidase B2 (Homo sapiens, UniProt Q96IY4); experiment: Inhibition of human activated TAFI using Hip-Arg as substrate incubated for 10 mins prior to substrate addition measured after 30 mins by spectrophotometric analysis
T1 sequence (Q96IY4 whole entry): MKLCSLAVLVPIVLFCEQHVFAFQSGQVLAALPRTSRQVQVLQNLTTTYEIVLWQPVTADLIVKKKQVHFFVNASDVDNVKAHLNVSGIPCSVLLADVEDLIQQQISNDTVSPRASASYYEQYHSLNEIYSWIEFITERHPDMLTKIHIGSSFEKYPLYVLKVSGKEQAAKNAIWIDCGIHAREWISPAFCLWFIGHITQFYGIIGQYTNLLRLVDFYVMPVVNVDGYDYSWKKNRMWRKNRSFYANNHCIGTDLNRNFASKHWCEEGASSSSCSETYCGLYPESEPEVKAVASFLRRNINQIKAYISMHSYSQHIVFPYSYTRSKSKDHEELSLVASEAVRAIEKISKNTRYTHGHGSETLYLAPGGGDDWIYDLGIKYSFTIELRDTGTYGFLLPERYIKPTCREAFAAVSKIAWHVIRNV
Summary of the method: (§1)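 TAFI purified from human plasma, pre-mixed with 300 ng/mL thrombomodulin (25 °C, 3 min), then activated with 3 U/mL thrombin (25 °C, 30 min). 20 U/L TAFIa preincubated with compounds for 10 min at 25 °C. Hip-Arg (3.2 mM stock) in 0.1 M Tris pH 7.6, with or without 10 μM DTT final, for 30 min at 25 °C. Stopped with PIPES/Tween 20, cyanuric acid colour read at A405. IC50 taken from sigmoidal curves.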

[2] = target: T2, Carboxypeptidase B (Sus scrofa, UniProt P09955); experiment: Inhibition of pig pancreatic carboxypeptidase B using Hip-Arg as substrate incubated for 10 mins prior to substrate addition measured after 30 mins by spectrophotometric analysis
T2 sequence (P09955 whole entry): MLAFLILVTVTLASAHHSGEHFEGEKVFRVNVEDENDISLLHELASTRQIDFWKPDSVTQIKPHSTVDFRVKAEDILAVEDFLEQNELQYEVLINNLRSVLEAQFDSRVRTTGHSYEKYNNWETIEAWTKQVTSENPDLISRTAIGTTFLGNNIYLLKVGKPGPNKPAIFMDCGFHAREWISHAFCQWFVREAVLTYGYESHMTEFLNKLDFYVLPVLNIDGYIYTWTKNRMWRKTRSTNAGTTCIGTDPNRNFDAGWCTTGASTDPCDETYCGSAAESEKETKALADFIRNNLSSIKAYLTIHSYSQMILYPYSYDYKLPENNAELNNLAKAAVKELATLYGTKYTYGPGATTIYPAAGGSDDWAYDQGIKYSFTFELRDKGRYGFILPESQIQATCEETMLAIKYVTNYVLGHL

[3] = organism: Homo sapiens; experiment: Selectivity ratio of IC50 for human carboxypeptidase N to IC50 for human activated TAFI
[4] = Inhibition of human carboxypeptidase N using Hip-Lys as substrate incubated for 10 mins prior to substrate addition measured after 30 mins by spectrophotometric analysis
Summary of the method: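 Human plasma CPN (50 U/L) preincubated with compound at 37 °C for 10 min, then Hip-Lys (3.2 mM stock) added in 0.1 M Tris-HCl pH 7.6 (±10 μM DTT) for 30 min at 37 °C. Stopped with PIPES/Tween 20 buffer; cyanuric acid colour read at 405 nm; IC50 from sigmoidal inhibition curves.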

[5] = Inhibition of human carboxypeptidase N using Hip-Lys as substrate incubated for 10 mins prior to substrate addition measured after 30 mins by spectrophotometric analysis in presence of dithiothreitol
Summary of the method: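 Human plasma carboxypeptidase N at 50 U/L preincubated with compounds for 10 min at 37 °C. Then Hip-Lys (3.2 mM stock) in 0.1 M Tris pH 7.6 buffer with DTT, for 30 min at 37 °C. Stopped with PIPES/Tween 20, cyanuric acid colour, A405. IC50 from sigmoidal inhibition curves.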

[6] = target: T2, Carboxypeptidase B; experiment: Inhibition of pig pancreatic carboxypeptidase B using Hip-Arg as substrate incubated for 10 mins prior to substrate addition measured after 30 mins by spectrophotometric analysis in presence of dithiothreitol
Summary of the method: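 Porcine pancreatic CPB at 20 U/L preincubated with compounds for 10 min at 25 °C. Then Hip-Arg (3.2 mM stock) in 0.1 M Tris pH 7.6 with 10 μM DTT final, for 30 min at 25 °C. Stopped with PIPES/Tween 20, cyanuric acid colour, absorbance at 405 nm. IC50 from sigmoidal inhibition curves.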

[7] = target: T1, Carboxypeptidase B2; experiment: Inhibition of human activated TAFI using Hip-Arg as substrate incubated for 10 mins prior to substrate addition measured after 30 mins by spectrophotometric analysis in presence of dithiothreitol; summary of the method: as §1
[8] = Selectivity ratio of IC50 for pig pancreatic carboxypeptidase B to IC50 for human activated TAFI
[9] = target: T3, Carboxypeptidase B2 (Homo sapiens) (UniProt Q96IY4); experiment: Inhibition of human activated TAFI using Hip-Arg as substrate at 10 uM incubated for 10 mins prior to substrate addition measured after 30 mins by spectrophotometric analysis
T3 sequence (whole entry): T1 sequence (Q96IY4 whole entry)
Summary of the method: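 Plasma-purified human TAFI activated with thrombomodulin (25 °C, 3 min), then thrombin (25 °C, 30 min). TAFIa (20 U/L) preincubated with compound at 25 °C for 10 min. Hip-Arg substrate (3.2 mM stock) added in 0.1 M Tris-HCl pH 7.6 with or without 10 μM DTT, 30 min at 25 °C. Stopped with PIPES/Tween 20; cyanuric acid colour read at 405 nm; IC50 from sigmoidal curves.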

Row | SMILES | IC50 [1] | IC50 [2] | Ratio IC50 [3] | IC50 [4] | IC50 [5] | IC50 [6] | IC50 [7] | Ratio IC50 [8] | inhibition [9]
1 | CCOC(=O)C(CS)CCCCCN (stereo not given) | 62 µM | 260 µM | 0.4 | 25 µM |  |  |  |  | 
2 | Nc1ncc(CC(C[Se][Se]CC(Cc2cnc(N)c(Cl)c2)C(=O)O)C(=O)O)cc1Cl (stereo not given) | 3.3 µM | 370 µM |  | > 3800 µM | > 3800 µM | 1.5 nM | 0.025 nM | 3 | 
3 | NCCCCCC(C[Se][Se]CC(CCCCCN)C(=O)O)C(=O)O (stereo not given) | > 3800 µM | 110 µM |  | > 3800 µM | 0.0086 µM | 1.1 nM | 2 nM |  | 
4 | NCCCCCC(C[Se]C(=O)CCCc1ccccc1)C(=O)O (stereo not given) | 1.6 µM | 1.5 µM |  | 6 µM | 0.016 µM | 3.2 nM | 4.1 nM |  | 
5 | NCCCCCC(CS)C(=O)O (stereo not given) | 0.034 µM |  |  | 1.4 µM |  |  |  |  | 
6 | O[C@@H](CS)[C@@H](O)CS |  |  |  |  |  |  |  |  | inactive
7 | CCOC(=O)C(CCCCCN)CSC(C)=O (stereo not given) | 310 µM | 19 µM |  | > 3800 µM |  |  |  |  | 
8 | NCCCCCC(C[Se]C(=O)CCc1ccccc1)C(=O)O (stereo not given) | 2 µM | 1.4 µM |  | 1.7 µM | 0.014 µM | 3.2 nM | 5.3 nM |  | 
9 | CC(C)[C@H](NC(=O)CCc1ccccc1)P(=O)(O)C[C@@H](CCCCCN)C(=O)O | 0.0055 µM | 0.0049 µM |  | 6.7 µM |  |  |  |  | 
10 | Nc1ccc(CC(C[Se][Se]CC(Cc2ccc(N)nc2)C(=O)O)C(=O)O)cn1 (stereo not given) | 0.2 µM | 0.28 µM |  | 4.2 µM | 0.00029 µM | 0.19 nM | 0.0022 nM | 3 | 
11 | CCOC(=O)C(C[Se]C(=O)CC)Cc1ccc(N)nc1 (stereo not given) | 180 µM | > 3800 µM |  | 15 µM | 1.7 µM | 2500 nM | 890 nM | 3 | 
12 | CCOC(=O)C(CCCCCN)C[Se]C(=O)CC (stereo not given) | 1.4 µM | 910 µM |  | 14 µM | 0.16 µM | 33 nM | 30 nM |  | 
13 | CC(=O)SCC(CCCCCN)C(=O)O (stereo not given) | 3.8 µM | 1.4 µM | 40 | 160 µM |  |  |  |  | 
14 | CCC(=O)[Se]CC(CCCCCN)C(=O)O (stereo not given) | 0.76 µM | 1.9 µM |  | 2 µM | 0.018 µM | 1.1 nM | 1.1 nM |  | 
15 | CCOC(=O)C(C[Se]C(=O)CC)Cc1cnc(N)c(Cl)c1 (stereo not given) | > 3800 µM | > 3800 µM |  | > 3800 µM | > 3800 µM | 130000 nM | 2600 nM | 3 | 
